This is an account of results in ChEMBL document CHEMBL4513216, “Probing the Open Global Health Chemical Diversity Library for Multistage-Active Starting Points for Next-Generation Antimalarials” (ACS Infect Dis, 2020).

This series in a line: Toxicity liver stage against HepG2, at 10uM. Type of series: cell-based. Details: test concentration 10 uM, cell line HepG2-A16-CD81EGFP. The following applies: human, HepG2-A16-CD81EGFP cells; read-out: INHIBITION
Put shortly:
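Uninfected HepG2-A16-CD81EGFP cells, 3 × 10^3 per well, 1536-well, plated on prespotted compound at 10 μM final, parasite-free screening media added to match infected plates; puromycin 10 μM positive, DMSO 0.5% negative; run in parallel with 48 h PbLuc assay at 37 °C, 5% CO2; viability by CellTiter-Glo luminescence, normalized to controls.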
For `Cc1cccc(CNC(=O)C2CCC(=O)N(Cc3ccccc3F)C2)n1` (stereo not given), the cytotoxicity at 10 µM was -3.75%.

Consider `CS(=O)(=O)N1CCN(Cc2ccc(F)cc2Br)CC1`, for which the cytotoxicity at 10 µM is 0.0667%.

Regarding `Cc1ccccc1NC(=O)Nc1c[nH]c(=O)[nH]c1=O`, the cytotoxicity at 10 µM was found to be 3.54%.

As to `COc1ccc2nnc(CCC(=O)Nc3nc4c(s3)CCCCC4)n2n1`, the cytotoxicity at 10 µM was found to be 4.98%.

`COc1ncccc1C(=O)N1CC(c2nc(-c3ccco3)no2)C1`: the cytotoxicity at 10 µM was 4.91%.

For the compound `COC(C)(CNS(=O)(=O)c1cn(C)cn1)c1ccccc1F` (stereo not given), the cytotoxicity at 10 µM was -8.39%.

As to `N#Cc1cnc2ccccc2c1N1CCC(C(=O)O)CC1`, the cytotoxicity at 10 µM amounted to 4.28%.

As to `CCc1ccc(-n2c(=O)[nH]c3nc(N4CCSCC4)ncc3c2=O)cc1`, the cytotoxicity at 10 µM is -4.14%.

For the compound `CCN(CC)c1ncnc2c(C)nn(CC)c12`, the cytotoxicity at 10 µM was -2.01%.

As for `Cc1cn[nH]c1C1COCCN1Cc1c[nH]cn1` (stereo not given), the cytotoxicity at 10 µM was -1.3%.

For `CC(=O)N1CCCC1c1ccc(CN2CCOCC2)cn1` (stereo not given), the cytotoxicity at 10 µM stood at 5.83%.

For the compound `Cc1c(CN2CCCC(n3c(=O)oc4ccccc43)C2)cnn1C` (stereo not given), the cytotoxicity at 10 µM was determined as 6.62%.

With `CC(C)C(=O)N1CCC(c2nc(O)cc(-c3ccncc3)n2)CC1`, the cytotoxicity at 10 µM is -5.41%.

On to `COc1ccc(CN2CC[C@H](NC(C)=O)[C@@H](O)CC2)c(OC)c1`, for which the cytotoxicity at 10 µM is -7.49%.

Consider `CCOC(=O)[C@H]1CNC[C@@H]1C(F)(F)F`, for which the cytotoxicity at 10 µM was determined as 7.06%.

Regarding `O=c1cc(CN(CCO)C2CC2)nc2ccc(Br)cn12`, the cytotoxicity at 10 µM stood at 12.5%.

With `O=C(CC1OCCc2ccccc21)NCC1(O)CCCCC1` (stereo not given), the cytotoxicity at 10 µM turned out to be 1.07%.

For the compound `CC(C)c1nn(C)c(N(C)C)c1CNC1CCCOc2ccccc21` (stereo not given), the cytotoxicity at 10 µM is -13.1%.

With `Cc1noc(C(C)N2CCC(c3nc4ccccc4[nH]3)CC2)n1` (stereo not given), the cytotoxicity at 10 µM is -6.4%.

`COC(CNC(=O)CNC(=O)c1ccccc1)c1cccc(Cl)c1` (stereo not given): the cytotoxicity at 10 µM came out at 5.61%.

On to `Cc1csc(CNCC2CCCN(C(=O)OC(C)(C)C)C2)n1` (stereo not given), for which the cytotoxicity at 10 µM is -6.82%.

Regarding `Cc1nnc2n1CCN(CC(=O)NC(C)c1cccc3ccccc13)C2` (stereo not given), the cytotoxicity at 10 µM was 7.15%.

As for `CCc1nc(C2CCCN(c3nccc(N4CCCC4)n3)C2)no1` (stereo not given), the cytotoxicity at 10 µM was determined as 19%.

As to `CCOc1cncc(N2CCOCC2)n1`, the cytotoxicity at 10 µM worked out at 3.18%.

As to `CNS(=O)(=O)c1cccc(C(C)NCc2ccc(C)o2)c1` (stereo not given), the cytotoxicity at 10 µM is -3.69%.

`O=C(CCNS(=O)(=O)c1ccc(F)c(F)c1)NCc1ccoc1`: the cytotoxicity at 10 µM amounted to 11.2%.

In the case of `CC(C)(C)c1nnc(CNc2cc(F)ccc2OCC2CCCO2)o1` (stereo not given), the cytotoxicity at 10 µM worked out at 3.06%.

As to `O=C(C(CNCc1ccccc1O)c1ccccc1)N1CCOCC1` (stereo not given), the cytotoxicity at 10 µM was -0.138%.

With `COc1ccccc1C1(CNc2ccnc(C(=O)N(C)C)c2)CC1`, the cytotoxicity at 10 µM was -1.67%.

As for `COCCNC(=O)c1cc(F)ccc1NS(C)(=O)=O`, the cytotoxicity at 10 µM was -1.23%.

For `COC(=O)N1CCC(NC2CCSCC2)C1` (stereo not given), the cytotoxicity at 10 µM is -8.23%.

In the case of `NS(=O)(=O)NCC1(c2ccccc2Br)CC1`, the cytotoxicity at 10 µM was determined as 2.91%.

With `O=C(NCC1(Sc2ccccc2)CC1)c1ccc(=O)[nH]n1`, the cytotoxicity at 10 µM is 1.52%.

In the case of `CC(=O)NCC1CCN(C(=O)c2c[nH]c3cc(Cl)ccc23)CC1`, the cytotoxicity at 10 µM was found to be 7.07%.

`COC(=O)c1cccc(NC(=O)CN2CCN(S(C)(=O)=O)CC2)c1`: the cytotoxicity at 10 µM worked out at 11.3%.

With `O=C(NCc1ccccc1F)N1CCC(C2OCCO2)CC1`, the cytotoxicity at 10 µM was 2.76%.

For `CS(=O)(=O)N[C@@H]1CCO[C@]2(CCN(C(=O)c3cscn3)C2)C1`, the cytotoxicity at 10 µM was -67.2%.

Consider `CCS(=O)(=O)N1CC[C@H]2O[C@@H](c3nnc(C)o3)CC[C@H]21`, for which the cytotoxicity at 10 µM was -63.7%.

`Cc1ccc(N2C[C@H](C(=O)N3CCOCC3)[C@@H]3CCO[C@@H]3C2)nn1`: the cytotoxicity at 10 µM was -66.8%.

As to `CN(C)CC(=O)N1Cc2ncn(C)c2C(COCC2CCOCC2)C1` (stereo not given), the cytotoxicity at 10 µM was -71%.

For `O=C(CC1CC1)N1CCC2(CC1)CN(c1ncc(F)cn1)CCO2`, the cytotoxicity at 10 µM was -72.8%.

Turning to `CC(C)N(C)[C@@H]1CCN(C(=O)c2ccc[nH]2)[C@H]1Cc1cnn(C)c1`, the cytotoxicity at 10 µM is -72%.

Regarding `O=C(c1cscn1)N1CCC2(CCN(Cc3nccs3)CC2)CC1`, the cytotoxicity at 10 µM was -71%.

For `Cn1ncc2c1C(COCC1CC1)CN(Cc1ccoc1)C2` (stereo not given), the cytotoxicity at 10 µM is -1.21%.

For the compound `O=C(C1CCOCC1)N1CC[C@H]2C[C@@H](c3ccncn3)O[C@@H]2C1`, the cytotoxicity at 10 µM was -0.748%.

As for `O=C(c1ccncc1)N1CCC2(CC1)CC(Oc1cccnc1)CO2` (stereo not given), the cytotoxicity at 10 µM is -3.66%.

Turning to `Cc1csc2ncc(-c3ccnc(N4CCN(C)CC4)n3)c(=O)n12`, the cytotoxicity at 10 µM worked out at 9.43%.

On to `CCn1ncnc1CN1CCc2[nH]cnc2C1c1ccccn1` (stereo not given), for which the cytotoxicity at 10 µM is -9.38%.

For the compound `O=C(Cc1ccsc1)N1CCN(CCOc2ccccc2)CC1`, the cytotoxicity at 10 µM was -4.6%.

`CCN(Cc1nccn1C)C(=O)c1ccc(NCC(C)C)nc1`: the cytotoxicity at 10 µM was -2.2%.

Consider `NC(=O)N1CCCC(C(=O)N2CCN(c3nsc4ccccc34)CC2)C1` (stereo not given), for which the cytotoxicity at 10 µM was 7.86%.

For `CC1(C)CNC(=O)c2nc(-c3n[nH]c(=O)[nH]3)[nH]c2C1`, the cytotoxicity at 10 µM is -4.07%.

As to `c1cn(-c2ccc(CN3CCCC3)cc2)c(-c2cc3n(n2)CCNC3)n1`, the cytotoxicity at 10 µM was -14.3%.

`CCN(CC)Cc1cc(C(=O)N2CC(C)(C)[C@@](C)(O)C2)c(C)o1`: the cytotoxicity at 10 µM turned out to be 1.07%.

For `O=C(O)CSc1nnc(-c2ccco2)n1-c1ccccc1C(F)(F)F`, the cytotoxicity at 10 µM turned out to be 3.41%.

In the case of `CC1(C)Cc2c(cnn2-c2cccc(F)c2)C(NC2CCSCC2)C1` (stereo not given), the cytotoxicity at 10 µM was -142%.

Turning to `Cc1nn(C)cc1-c1ccnc(N(C)Cc2cccs2)n1`, the cytotoxicity at 10 µM amounted to 19%.

In the case of `CC(=O)N1C[C@H]2CNC[C@@]2(C(=O)NCCCOc2cccnc2)C1`, the cytotoxicity at 10 µM was -7.52%.

With `O=C1CC[C@H]2CN(Cc3ncc[nH]3)CC[C@H]2N1CC1CCNCC1`, the cytotoxicity at 10 µM was 11.6%.

With `COc1cccc([C@H]2CN(CCCS(=O)(=O)N(C)C)C[C@@H]2N)c1`, the cytotoxicity at 10 µM was -1.18%.

For `CC(=O)N1CCN(Cc2c(C)sc3ccccc23)CC(O)C1` (stereo not given), the cytotoxicity at 10 µM worked out at 14.4%.

Regarding `Cc1ccc(-n2cc(CN3CCOCC(CN(C)C)C3)cn2)cc1C` (stereo not given), the cytotoxicity at 10 µM was -19.8%.

`COc1cc(F)ccc1C(C(=O)O)N(C)CCN1CCOCC1` (stereo not given): the cytotoxicity at 10 µM was -12.9%.

With `CC(C)CN1CCCn2nc(CNC(=O)Cc3cccc(O)c3)cc2C1`, the cytotoxicity at 10 µM stood at 4.69%.

In the case of `O=C(NCC(F)F)c1ccc(S(=O)(=O)NCCc2cn[nH]c2)cc1`, the cytotoxicity at 10 µM came to 5.5%.

For `CN(Cc1ccc(OCC(=O)N2CCOCC2)cc1)S(C)(=O)=O`, the cytotoxicity at 10 µM is 4.64%.

On to `COCc1nc2ncc3c(=O)n(-c4ccc(C(C)=O)cc4)ccc3n2n1`, for which the cytotoxicity at 10 µM was -7.03%.

Take `CCOC(=O)C1(Cc2ccccc2)CCCN(Cc2nccn2CC)C1` (stereo not given): the cytotoxicity at 10 µM worked out at 8.82%.

Turning to `Cc1cccc(C(=O)NCc2cccnc2N(C)C)n1`, the cytotoxicity at 10 µM worked out at 0.72%.

For `CC(Nc1cccc(CN2CCOC2=O)c1)C(=O)Nc1ccccc1` (stereo not given), the cytotoxicity at 10 µM is -6.42%.

Take `CC(O)CN1CCC(CNCc2cccc(OC(F)(F)F)c2)CC1` (stereo not given): the cytotoxicity at 10 µM is -7.95%.

Turning to `Cc1oc(C(=O)O)cc1S(=O)(=O)Nc1ccc(Cl)c(F)c1`, the cytotoxicity at 10 µM was -5.92%.

With `CCn1c(C(=O)N2CCN(CC(C)O)CC2)cc2ccccc21` (stereo not given), the cytotoxicity at 10 µM is -8.96%.

Turning to `Cc1cc(C(=O)N2CCCCC2c2nc(C)cs2)[nH]n1` (stereo not given), the cytotoxicity at 10 µM is -8.13%.

As to `Cc1nc(C)n(CC2CN(Cc3cccc4c3OCCO4)CCO2)n1` (stereo not given), the cytotoxicity at 10 µM was -1.99%.

As for `CCc1ncc2c(n1)CN(Cc1nc(-c3ccsc3)no1)CC2`, the cytotoxicity at 10 µM is -4.99%.

In the case of `CC(C)NC(=O)CS(=O)(=O)Cc1cc(Cl)c2c(c1)OCCO2`, the cytotoxicity at 10 µM was -4.53%.

Take `N#Cc1ccccc1CN1CCCCC1Cn1cncn1` (stereo not given): the cytotoxicity at 10 µM is -4.13%.

Take `COc1ccc(F)cc1C(=O)N(C)Cc1cc(C)on1`: the cytotoxicity at 10 µM turned out to be 0.35%.

Turning to `CNCc1ccc([C@@H]2CN(C(C)=O)C[C@H]2C(=O)N(C)C)cc1`, the cytotoxicity at 10 µM was determined as 3%.

In the case of `Cc1noc([C@H]2C[C@H]3OCC[C@H]3N(Cc3ccc(F)cc3)C2)n1`, the cytotoxicity at 10 µM was -76.4%.

Consider `CC(=O)N1[C@H](Cn2cncn2)C[C@@H]2CN(Cc3cccnc3)CC[C@@H]21`, for which the cytotoxicity at 10 µM was 3.16%.

On to `CCOCC1CN(C(=O)c2ccncn2)Cc2cnn(CC)c21` (stereo not given), for which the cytotoxicity at 10 µM is -68.3%.

Take `CN(C)C(=O)CC1CC2(CCN(CC3CC3)CC2)c2cc(F)ccc21` (stereo not given): the cytotoxicity at 10 µM was 3.37%.

With `COCC1CN(CC2CC2)Cc2nccn2C1` (stereo not given), the cytotoxicity at 10 µM is -76%.

`O=C(c1ccno1)N1CCc2ncnc(-c3ccncc3)c2CC1`: the cytotoxicity at 10 µM turned out to be 6.59%.

Consider `COC[C@]12COC[C@H]1CN(Cc1cc(OC)cc(OC)c1)C2`, for which the cytotoxicity at 10 µM is -6.33%.

Regarding `Cn1cc(C(=O)N2CC[C@@H]3[C@@H]2CCN3Cc2ccncc2)cn1`, the cytotoxicity at 10 µM is -75.3%.

With `c1cc(COC[C@]23COC[C@H]2CN(Cc2ccsc2)C3)ccn1`, the cytotoxicity at 10 µM was -90.9%.

For `Cc1cccc(CN2CCc3nnc(CN4CCCC4=O)n3CC2)n1`, the cytotoxicity at 10 µM worked out at 5.31%.

As to `O=C(c1ccncc1)N1CCCn2c(CN3CCCC3)nnc2C1`, the cytotoxicity at 10 µM was -76.9%.

Regarding `Cn1nnc2c1CCN(Cc1ccncc1)C2COCC1CC1` (stereo not given), the cytotoxicity at 10 µM amounted to 5.29%.

Take `CN1C[C@H](NC(=O)c2cscn2)[C@@H]2OCCC[C@@H]21`: the cytotoxicity at 10 µM was -112%.

For `Cc1ccc(N2CCC3(CCN(C(=O)N(C)C)CC3)CC2)nn1`, the cytotoxicity at 10 µM came out at 5.73%.

For `COc1ccc(N2CCN(C(=O)C3[C@H]4CNC[C@@H]34)CC2(C)C)cc1` (stereo not given in full), the cytotoxicity at 10 µM was 12.1%.
